ChEMBL document CHEMBL1151702, “Using an aryl phenanthroimidazole moiety as a conjugated flexible intercalator to improve the hybridization efficiency of a triplex-forming oligonucleotide” (Bioorg Med Chem, 2008)

Legend:
Format in all cases: nucleic-acid assay
Nucleic Acid [1] = assay: Binding affinity to synthetic double stranded DNA D4 at 1.5 uM at pH 6.0 by thermal denaturation study
In short: (§1)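 Parallel triplex melting: target duplex assembled from strands at 1.0 µM each, TFO third strand added at 1.5 µM. Buffer 20 mM sodium cacodylate, 100 mM NaCl, 10 mM MgCl₂, at the pH of the line. Samples heated to 80 °C for 5 min, cooled to 5 °C and held 30 min. Absorbance read at 260 nm while heating at 1.0 °C/min; Tm taken as the first-derivative maximum.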

Nucleic Acid [2] = assay: Binding affinity to synthetic double stranded DNA D3 at 1.5 uM at pH 6.0 by thermal denaturation study; in short: as §1
Nucleic Acid [3] = assay: Binding affinity to synthetic double stranded DNA D2 at 1.5 uM at pH 6.0 by thermal denaturation study; in short: as §1
Nucleic Acid [4] = assay: Binding affinity to synthetic oligonucleotide ON18 at 1.0 uM at pH 6.0 by thermal denaturation study
In short: (§2)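 Duplex melting: complementary strands at 1.0 µM each in 20 mM sodium cacodylate, 100 mM NaCl, 10 mM MgCl₂, at the pH of the line. Annealed at 80 °C for 5 min, then cooled to 5 °C and held 30 min. UV absorbance read at 260 nm with heating at 1.0 °C/min; Tm is the maximum of the first-derivative curve.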

Nucleic Acid [5] = assay: Binding affinity to synthetic double stranded DNA D1 at 1.5 uM at pH 7.2 by thermal denaturation study; in short: as §1
Nucleic Acid [6] = assay: Binding affinity to synthetic double stranded DNA D1 at 1.5 uM at pH 6.0 by thermal denaturation study; in short: as §1
Nucleic Acid [7] = assay: Binding affinity to synthetic oligonucleotide ON19 at 1.0 uM at pH 6.0 by thermal denaturation study; in short: as §2
Nucleic Acid [8] = assay: Binding affinity to synthetic oligonucleotide ON19 at 1.0 uM at pH 7.2 by thermal denaturation study; in short: as §2
Nucleic Acid [9] = assay: Binding affinity to synthetic oligonucleotide ON20 at 1.0 uM at pH 7.0 by thermal denaturation study
In short: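 DNA/RNA antiparallel duplex: each strand at 1.0 µM in 10 mM sodium phosphate, 140 mM NaCl, 1 mM EDTA, pH 7.0. Heated to 80 °C for 5 min, cooled to 5 °C and held 30 min. Absorbance followed at 260 nm during a 1.0 °C/min temperature ramp; Tm is the first-derivative maximum.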

| Compound | Tm (Nucleic Acid [1]) [°C] | Tm (Nucleic Acid [2]) [°C] | Tm (Nucleic Acid [3]) [°C] | Tm (Nucleic Acid [4]) [°C] | Tm (Nucleic Acid [5]) [°C] | Tm (Nucleic Acid [6]) [°C] | Tm (Nucleic Acid [7]) [°C] | Tm (Nucleic Acid [8]) [°C] | Tm (Nucleic Acid [9]) [°C] |
| --- | --- | --- | --- | --- | --- | --- | --- | --- | --- |
| Cc1cn([C@H]2C[C@H](OP(=O)(O)OC[C@H]3O[C@@H](n4ccc(N)nc4=O)C[C@@H]3OP(=O)(O)OC[C@H]3O[C@@H](n4cc(C)c(=O)[nH]c4=O)C[C@@H]3OP(=O)(O)O[C@@H](CCOc3ccc(-c4nc5c6ccccc6c6ccccc6c5[nH]4)cc3)COC[C@H]3O[C@@H](n4cc(C)c(=O)[nH]c4=O)C[C@@H]3OP(=O)(O)OC[C@H]3O[C@@H](n4cc(C)c(=O)[nH]c4=O)C[C@@H]3O[PH](O)(O)OC[C@H]3O[C@@H](n4cc(C)c(=O)[nH]c4=O)C[C@@H]3OP(=O)(O)OC[C@H]3O[C@@H](n4cc(C)c(=O)[nH]c4=O)C[C@@H]3OP(=O)(O)OC[C@H]3O[C@@H](n4cc(C)c(=O)[nH]c4=O)C[C@@H]3O)[C@@H](COC[C@H](CCOc3ccc(-c4nc5c6ccccc6c6ccccc6c5[nH]4)cc3)OP(=O)(O)O[C@H]3C[C@H](n4cc(C)c(=O)[nH]c4=O)O[C@@H]3COP(=O)(O)O[C@H]3C[C@H](n4cc(C)c(=O)[nH]c4=O)O[C@@H]3COP(=O)(O)O[C@H]3C[C@H](n4ccc(N)nc4=O)O[C@@H]3COP(=O)(O)O[C@H]3C[C@H](n4ccc(N)nc4=O)O[C@@H]3COP(=O)(O)O[C@H]3C[C@H](n4ccc(N)nc4=O)O[C@@H]3COP(=O)(O)O[C@H]3C[C@H](n4ccc(N)nc4=O)O[C@@H]3CO)O2)c(=O)[nH]c1=O | 42 | 37 | 35.5 | 37.5 | 37 | 51.5 | 49 | 50.5 | 49.5 |
| Cc1cn([C@H]2C[C@H](OP(=O)(O)OC[C@H]3O[C@@H](n4cc(C)c(=O)[nH]c4=O)C[C@@H]3O[PH](O)(O)OC[C@H]3O[C@@H](n4cc(C)c(=O)[nH]c4=O)C[C@@H]3OP(=O)(O)OC[C@H]3O[C@@H](n4cc(C)c(=O)[nH]c4=O)C[C@@H]3OP(=O)(O)OC[C@H]3O[C@@H](n4cc(C)c(=O)[nH]c4=O)C[C@@H]3O)[C@@H](COC[C@H](CCOc3ccc(-c4nc5c6ccccc6c6ccccc6c5[nH]4)c4ccccc34)OP(=O)(O)O[C@H]3C[C@H](n4cc(C)c(=O)[nH]c4=O)O[C@@H]3COP(=O)(O)O[C@H]3C[C@H](n4ccc(N)nc4=O)O[C@@H]3COP(=O)(O)O[C@H]3C[C@H](n4cc(C)c(=O)[nH]c4=O)O[C@@H]3COP(=O)(O)O[C@H]3C[C@H](n4cc(C)c(=O)[nH]c4=O)O[C@@H]3COP(=O)(O)O[C@H]3C[C@H](n4cc(C)c(=O)[nH]c4=O)O[C@@H]3COP(=O)(O)O[C@H]3C[C@H](n4ccc(N)nc4=O)O[C@@H]3COP(=O)(O)O[C@H]3C[C@H](n4ccc(N)nc4=O)O[C@@H]3COP(=O)(O)O[C@H]3C[C@H](n4ccc(N)nc4=O)O[C@@H]3COP(=O)(O)O[C@H]3C[C@H](n4ccc(N)nc4=O)O[C@@H]3CO)O2)c(=O)[nH]c1=O | 26 | 22.5 | 21 | 19.5 | 18.5 | 38.5 | 47.5 | 47.5 | 49.5 |
| Cc1cn([C@H]2C[C@H](OP(=O)(O)OC[C@H]3O[C@@H](n4cc(C)c(=O)[nH]c4=O)C[C@@H]3OP(=O)(O)OC[C@H]3O[C@@H](n4cc(C)c(=O)[nH]c4=O)C[C@@H]3OP(=O)(O)OC[C@H]3O[C@@H](n4ccc(N)nc4=O)C[C@@H]3OP(=O)(O)OC[C@H]3O[C@@H](n4cc(C)c(=O)[nH]c4=O)C[C@@H]3OP(=O)(O)OC[C@H]3O[C@@H](n4cc(C)c(=O)[nH]c4=O)C[C@@H]3OP(=O)(O)OC[C@H]3O[C@@H](n4cc(C)c(=O)[nH]c4=O)C[C@@H]3O[PH](O)(O)OC[C@H]3O[C@@H](n4cc(C)c(=O)[nH]c4=O)C[C@@H]3OP(=O)(O)OC[C@H]3O[C@@H](n4cc(C)c(=O)[nH]c4=O)C[C@@H]3OP(=O)(O)OC[C@H]3O[C@@H](n4cc(C)c(=O)[nH]c4=O)C[C@@H]3O)[C@@H](COP(=O)(O)O[C@H]3C[C@H](n4ccc(N)nc4=O)O[C@@H]3COP(=O)(O)O[C@H]3C[C@H](n4ccc(N)nc4=O)O[C@@H]3COP(=O)(O)O[C@H]3C[C@H](n4ccc(N)nc4=O)O[C@@H]3COP(=O)(O)O[C@H]3C[C@H](n4ccc(N)nc4=O)O[C@@H]3COP(=O)(O)O[C@H](CO)CCOc3ccc(-c4nc5c6ccccc6c6ccccc6c5[nH]4)cc3)O2)c(=O)[nH]c1=O | – | – | – | 34 | 20.5 | 46 | 56.5 | 56.5 | 59 |
| Cc1cn([C@H]2C[C@H](OP(=O)(O)OC[C@H]3O[C@@H](n4cc(C)c(=O)[nH]c4=O)C[C@@H]3OP(=O)(O)OC[C@H]3O[C@@H](n4cc(C)c(=O)[nH]c4=O)C[C@@H]3O[PH](O)(O)OC[C@H]3O[C@@H](n4cc(C)c(=O)[nH]c4=O)C[C@@H]3OP(=O)(O)OC[C@H]3O[C@@H](n4cc(C)c(=O)[nH]c4=O)C[C@@H]3OP(=O)(O)OC[C@H]3O[C@@H](n4cc(C)c(=O)[nH]c4=O)C[C@@H]3O)[C@@H](COC[C@@H](CCOc3ccc(-c4nc5c6ccccc6c6ccccc6c5[nH]4)cc3)OP(=O)(O)O[C@H]3C[C@H](n4ccc(N)nc4=O)O[C@@H]3COP(=O)(O)O[C@H]3C[C@H](n4cc(C)c(=O)[nH]c4=O)O[C@@H]3COP(=O)(O)O[C@H]3C[C@H](n4cc(C)c(=O)[nH]c4=O)O[C@@H]3COP(=O)(O)O[C@H]3C[C@H](n4cc(C)c(=O)[nH]c4=O)O[C@@H]3COP(=O)(O)O[C@H]3C[C@H](n4ccc(N)nc4=O)O[C@@H]3COP(=O)(O)O[C@H]3C[C@H](n4ccc(N)nc4=O)O[C@@H]3COP(=O)(O)O[C@H]3C[C@H](n4ccc(N)nc4=O)O[C@@H]3COP(=O)(O)O[C@H]3C[C@H](n4ccc(N)nc4=O)O[C@@H]3CO)O2)c(=O)[nH]c1=O | – | – | – | 34.5 | 25 | 43.5 | 51 | 50.5 | 51 |
| Cc1cn([C@H]2C[C@H](OP(=O)(O)OC[C@H]3O[C@@H](n4ccc(N)nc4=O)C[C@@H]3OP(=O)(O)OC[C@H]3O[C@@H](n4cc(C)c(=O)[nH]c4=O)C[C@@H]3OP(=O)(O)O[C@@H](CCOc3ccc(-c4nc5c6ccccc6c6ccccc6c5[nH]4)c4ccccc34)COC[C@H]3O[C@@H](n4cc(C)c(=O)[nH]c4=O)C[C@@H]3OP(=O)(O)OC[C@H]3O[C@@H](n4cc(C)c(=O)[nH]c4=O)C[C@@H]3O[PH](O)(O)OC[C@H]3O[C@@H](n4cc(C)c(=O)[nH]c4=O)C[C@@H]3OP(=O)(O)OC[C@H]3O[C@@H](n4cc(C)c(=O)[nH]c4=O)C[C@@H]3OP(=O)(O)OC[C@H]3O[C@@H](n4cc(C)c(=O)[nH]c4=O)C[C@@H]3O)[C@@H](COC[C@H](CCOc3ccc(-c4nc5c6ccccc6c6ccccc6c5[nH]4)c4ccccc34)OP(=O)(O)O[C@H]3C[C@H](n4cc(C)c(=O)[nH]c4=O)O[C@@H]3COP(=O)(O)O[C@H]3C[C@H](n4cc(C)c(=O)[nH]c4=O)O[C@@H]3COP(=O)(O)O[C@H]3C[C@H](n4ccc(N)nc4=O)O[C@@H]3COP(=O)(O)O[C@H]3C[C@H](n4ccc(N)nc4=O)O[C@@H]3COP(=O)(O)O[C@H]3C[C@H](n4ccc(N)nc4=O)O[C@@H]3COP(=O)(O)O[C@H]3C[C@H](n4ccc(N)nc4=O)O[C@@H]3CO)O2)c(=O)[nH]c1=O | 17.5 | 33.5 | 24 | 20.5 | 15 | 46.5 | 38.5 | 38.5 | 42.5 |
| Cc1cn([C@H]2C[C@H](OP(=O)(O)OC[C@H]3O[C@@H](n4cc(C)c(=O)[nH]c4=O)C[C@@H]3OP(=O)(O)OC[C@H]3O[C@@H](n4cc(C)c(=O)[nH]c4=O)C[C@@H]3OP(=O)(O)OC[C@H]3O[C@@H](n4ccc(N)nc4=O)C[C@@H]3OP(=O)(O)OC[C@H]3O[C@@H](n4cc(C)c(=O)[nH]c4=O)C[C@@H]3OP(=O)(O)OC[C@H]3O[C@@H](n4cc(C)c(=O)[nH]c4=O)C[C@@H]3OP(=O)(O)OC[C@H]3O[C@@H](n4cc(C)c(=O)[nH]c4=O)C[C@@H]3O[PH](O)(O)OC[C@H]3O[C@@H](n4cc(C)c(=O)[nH]c4=O)C[C@@H]3OP(=O)(O)OC[C@H]3O[C@@H](n4cc(C)c(=O)[nH]c4=O)C[C@@H]3OP(=O)(O)OC[C@H]3O[C@@H](n4cc(C)c(=O)[nH]c4=O)C[C@@H]3OP(=O)(O)O[C@H](CO)CCOc3ccc(-c4nc5c6ccccc6c6ccccc6c5[nH]4)cc3)[C@@H](COP(=O)(O)O[C@H]3C[C@H](n4ccc(N)nc4=O)O[C@@H]3COP(=O)(O)O[C@H]3C[C@H](n4ccc(N)nc4=O)O[C@@H]3COP(=O)(O)O[C@H]3C[C@H](n4ccc(N)nc4=O)O[C@@H]3COP(=O)(O)O[C@H]3C[C@H](n4ccc(N)nc4=O)O[C@@H]3CO)O2)c(=O)[nH]c1=O | – | – | – | 31.5 | 20 | 43.5 | 54 | 54 | 55.5 |
